2 compounds from ChEMBL document CHEMBL1154352, “Toll-like receptor 7 selective synthetic oligoribonucleotide agonists: synthesis and structure-activity relationship studies” (J Med Chem, 2009) can be followed below.

In test [1] the target is T1, Toll-like receptor 7 (Homo sapiens) (UniProt Q9NYK1).
T1 sequence (whole entry): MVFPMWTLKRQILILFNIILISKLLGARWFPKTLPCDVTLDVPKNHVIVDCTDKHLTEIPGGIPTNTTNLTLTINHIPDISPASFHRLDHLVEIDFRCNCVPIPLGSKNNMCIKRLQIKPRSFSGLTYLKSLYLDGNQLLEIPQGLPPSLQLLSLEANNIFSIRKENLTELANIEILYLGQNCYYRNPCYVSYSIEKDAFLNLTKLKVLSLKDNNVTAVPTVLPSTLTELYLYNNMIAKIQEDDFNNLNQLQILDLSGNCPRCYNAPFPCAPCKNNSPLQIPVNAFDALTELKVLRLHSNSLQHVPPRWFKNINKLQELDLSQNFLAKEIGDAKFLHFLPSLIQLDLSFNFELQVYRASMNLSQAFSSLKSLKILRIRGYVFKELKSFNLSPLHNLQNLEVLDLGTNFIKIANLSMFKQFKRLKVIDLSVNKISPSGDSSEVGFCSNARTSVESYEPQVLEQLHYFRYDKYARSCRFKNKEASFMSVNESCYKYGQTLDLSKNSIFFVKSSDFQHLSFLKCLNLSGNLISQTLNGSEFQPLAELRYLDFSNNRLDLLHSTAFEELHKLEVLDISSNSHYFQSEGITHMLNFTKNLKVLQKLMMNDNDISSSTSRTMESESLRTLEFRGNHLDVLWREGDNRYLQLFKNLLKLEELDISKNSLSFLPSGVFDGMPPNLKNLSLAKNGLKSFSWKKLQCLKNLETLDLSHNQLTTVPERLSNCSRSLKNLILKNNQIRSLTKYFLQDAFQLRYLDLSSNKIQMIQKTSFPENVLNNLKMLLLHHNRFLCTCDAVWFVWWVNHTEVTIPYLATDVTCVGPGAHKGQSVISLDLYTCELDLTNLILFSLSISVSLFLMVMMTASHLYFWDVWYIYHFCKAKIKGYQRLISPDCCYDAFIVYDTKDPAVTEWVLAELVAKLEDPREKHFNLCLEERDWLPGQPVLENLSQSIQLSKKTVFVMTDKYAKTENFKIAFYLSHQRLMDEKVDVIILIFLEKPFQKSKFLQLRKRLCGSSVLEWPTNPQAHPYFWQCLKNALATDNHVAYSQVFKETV
Kind of test: Activation of human TLR7 expressed in HEK293XL assessed as fold induction of NF-kappaB activity at 50 ug/ml after 18 hrs by reporter gene assay relative to control. The method, boiled down: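 HEK293 cells stably expressing human TLR7 or TLR8, transiently transfected with SEAP reporter plasmid; medium replaced, SIMRA compounds added, 18 h incubation. Supernatant SEAP measured by QuantiBlue; expressed as fold increase in NF-κB activity over PBS control. Tabulated data at 50 μg/mL, representative of three independent experiments.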

Test [2] addresses T2, Toll-like receptor 9 (Mus musculus) (UniProt Q9EQU3).
T2 sequence (whole entry): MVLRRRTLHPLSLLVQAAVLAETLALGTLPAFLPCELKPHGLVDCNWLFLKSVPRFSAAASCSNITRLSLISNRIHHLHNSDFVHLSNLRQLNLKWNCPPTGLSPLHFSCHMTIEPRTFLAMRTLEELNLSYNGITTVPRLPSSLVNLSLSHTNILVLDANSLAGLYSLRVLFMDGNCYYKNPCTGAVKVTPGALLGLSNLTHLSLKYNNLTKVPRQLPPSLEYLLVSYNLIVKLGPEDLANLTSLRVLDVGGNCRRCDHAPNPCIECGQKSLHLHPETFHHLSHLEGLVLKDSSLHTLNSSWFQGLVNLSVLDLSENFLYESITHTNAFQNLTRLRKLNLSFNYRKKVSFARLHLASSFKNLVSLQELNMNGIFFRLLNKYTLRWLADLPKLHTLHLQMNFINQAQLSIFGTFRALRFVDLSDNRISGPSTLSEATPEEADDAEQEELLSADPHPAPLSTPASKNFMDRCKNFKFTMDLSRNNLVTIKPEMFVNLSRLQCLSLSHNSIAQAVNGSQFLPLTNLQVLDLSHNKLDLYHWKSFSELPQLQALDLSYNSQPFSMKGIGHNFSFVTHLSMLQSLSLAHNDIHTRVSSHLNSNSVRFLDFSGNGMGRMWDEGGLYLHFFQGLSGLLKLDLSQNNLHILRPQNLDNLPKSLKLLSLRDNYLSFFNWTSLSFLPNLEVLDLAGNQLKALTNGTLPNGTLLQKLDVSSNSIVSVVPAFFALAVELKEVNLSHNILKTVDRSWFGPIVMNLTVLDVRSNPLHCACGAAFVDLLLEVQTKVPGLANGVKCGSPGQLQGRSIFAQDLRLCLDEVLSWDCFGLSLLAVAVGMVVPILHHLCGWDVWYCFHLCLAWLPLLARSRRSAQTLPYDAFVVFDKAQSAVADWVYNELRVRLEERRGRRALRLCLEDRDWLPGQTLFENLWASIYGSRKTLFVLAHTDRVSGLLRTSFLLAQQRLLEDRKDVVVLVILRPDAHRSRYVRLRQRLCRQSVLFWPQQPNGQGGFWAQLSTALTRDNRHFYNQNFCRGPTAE
In words: Activation of mouse TLR9 expressed in HEK293 assessed as induction of NF-kappaB activity reporter gene assay. The format is cell-based.

The test system of test [3] is Splenocyte. In words: Immunomodulatory activity in C57BL/6 mouse splenocytes bearing TLR7 receptor assessed as IL6 release at 100 ug/ml after 24 hrs by ELISA. Format: functional, cell-based. The method, boiled down:
(§1)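 C57BL/6 splenocytes in RPMI 1640 with 10% FBS, penicillin/streptomycin, 2 mM L-glutamine, plated at 5 × 10^6 cells/mL; compounds in PBS added, 37 °C for 24 h. Supernatant IL-12 and IL-6 by ELISA; representative of three independent experiments.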

Test [4] concerns Splenocyte. In words: Immunomodulatory activity in C57BL/6 mouse splenocytes bearing TLR7 receptor assessed as IL12 release at 100 ug/ml after 24 hrs by ELISA. Format: functional, cell-based. In short, it runs like this: as §1
Test [5] has as its system PBMC. In words: Immunomodulatory activity in human PBMC assessed as induction of IL12 at 100 ug/ml after 24 hrs. The format is functional, cell-based. In short, it runs like this: (§2)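 Human PBMCs plated at 5 × 10^6 cells/mL; compounds dissolved in PBS added at various concentrations, 37 °C for 24 h. Supernatant cytokines/chemokines quantified with human Luminex multiplex kit.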

Test [6] relates to PBMC. Kind of test: Immunomodulatory activity in human PBMC assessed as induction of TNFalpha at 100 ug/ml after 24 hrs. Format: functional, cell-based. The method, boiled down: as §2

The source made the active and inactive calls. No cut-off for these calls is given here.

As for `Nc1ccn([C@@H]2O[C@H](COP(=O)(S)O[C@H]3[C@@H](O)[C@H](n4cnc5c(N)ncnc54)O[C@@H]3CO)[C@@H](OP(=O)(S)OC[C@H]3O[C@@H](n4ccc(=O)[nH]c4=O)[C@H](O)[C@@H]3OP(=O)(S)OC[C@H]3O[C@@H](n4ccc(=O)[nH]c4=O)[C@H](O)[C@@H]3OP(=O)(S)OC[C@H]3O[C@@H](n4ccc5c(=O)[nH]c(N)nc54)[C@H](O)[C@@H]3OP(=O)(S)OC[C@H]3O[C@@H](n4cnc5c(N)ncnc54)[C@H](O)[C@@H]3OP(=O)(S)OC[C@H]3O[C@@H](n4ccc(N)nc4=O)[C@H](O)[C@@H]3OP(=O)(S)OC[C@H]3O[C@@H](n4ccc5c(=O)[nH]c(N)nc54)[C@H](O)[C@@H]3OP(=O)(S)OC[C@H]3O[C@@H](n4cnc5c(N)ncnc54)[C@H](O)[C@@H]3OP(=O)(S)OC[C@H]3O[C@@H](n4ccc(=O)[nH]c4=O)[C@H](O)[C@@H]3OP(=O)(S)OC[C@H]3O[C@@H](n4ccc(=O)[nH]c4=O)[C@H](O)[C@@H]3OP(=O)(S)OCC(O)COP(=O)(S)O[C@H]3[C@@H](O)[C@H](n4ccc(=O)[nH]c4=O)O[C@@H]3COP(=O)(S)O[C@H]3[C@@H](O)[C@H](n4ccc(=O)[nH]c4=O)O[C@@H]3COP(=O)(S)O[C@H]3[C@@H](O)[C@H](n4cnc5c(N)ncnc54)O[C@@H]3COP(=O)(S)O[C@H]3[C@@H](O)[C@H](n4ccc5c(=O)[nH]c(N)nc54)O[C@@H]3COP(=O)(S)O[C@H]3[C@@H](O)[C@H](n4ccc(N)nc4=O)O[C@@H]3COP(=O)(S)O[C@H]3[C@@H](O)[C@H](n4cnc5c(N)ncnc54)O[C@@H]3COP(=O)(S)O[C@H]3[C@@H](O)[C@H](n4ccc5c(=O)[nH]c(N)nc54)O[C@@H]3COP(=O)(S)O[C@H]3[C@@H](O)[C@H](n4ccc(=O)[nH]c4=O)O[C@@H]3COP(=O)(S)O[C@H]3[C@@H](O)[C@H](n4ccc(=O)[nH]c4=O)O[C@@H]3COP(=O)(S)O[C@H]3[C@@H](O)[C@H](n4ccc(N)nc4=O)O[C@@H]3COP(=O)(S)O[C@H]3[C@@H](O)[C@H](n4cnc5c(N)ncnc54)O[C@@H]3CO)[C@H]2O)c(=O)n1` (some centres not stated), the fold change (FC) in test [1] stood at 16.6. Besides, the result in test [2] was inactive. For the same compound, the result in test [3] and in test [4] was Active. Moreover, the results for the Activity in test [5] and in test [6] were 394 pg/mL and 115 pg/mL, respectively.

`Nc1ccn([C@@H]2O[C@H](COP(=O)(S)O[C@H]3[C@@H](O)[C@H](n4cnc5c(N)ncnc54)O[C@@H]3CO)[C@@H](OP(=O)(S)OC[C@H]3O[C@@H](n4ccc5c(=O)[nH]c(N)nc54)[C@H](O)[C@@H]3OP(=O)(S)OC[C@H]3O[C@@H](n4ccc(N)nc4=O)[C@H](O)[C@@H]3OP(=O)(S)OC[C@H]3O[C@@H](n4ccc(=O)[nH]c4=O)[C@H](O)[C@@H]3OP(=O)(S)OC[C@H]3O[C@@H](n4ccc5c(=O)[nH]c(N)nc54)[C@H](O)[C@@H]3OP(=O)(S)OC[C@H]3O[C@@H](n4cnc5c(N)ncnc54)[C@H](O)[C@@H]3OP(=O)(S)OC[C@H]3O[C@@H](n4ccc5c(=O)[nH]c(N)nc54)[C@H](O)[C@@H]3OP(=O)(S)OC[C@H]3O[C@@H](n4ccc(N)nc4=O)[C@H](O)[C@@H]3OP(=O)(S)OC[C@H]3O[C@@H](n4ccc(=O)[nH]c4=O)[C@H](O)[C@@H]3OP(=O)(S)OC[C@H]3O[C@@H](n4ccc(=O)[nH]c4=O)[C@H](O)[C@@H]3OP(=O)(S)OCC(O)COP(=O)(S)O[C@H]3[C@@H](O)[C@H](n4ccc(=O)[nH]c4=O)O[C@@H]3COP(=O)(S)O[C@H]3[C@@H](O)[C@H](n4ccc(=O)[nH]c4=O)O[C@@H]3COP(=O)(S)O[C@H]3[C@@H](O)[C@H](n4ccc(N)nc4=O)O[C@@H]3COP(=O)(S)O[C@H]3[C@@H](O)[C@H](n4ccc5c(=O)[nH]c(N)nc54)O[C@@H]3COP(=O)(S)O[C@H]3[C@@H](O)[C@H](n4cnc5c(N)nc(N)nc54)O[C@@H]3COP(=O)(S)O[C@H]3[C@@H](O)[C@H](n4ccc5c(=O)[nH]c(N)nc54)O[C@@H]3COP(=O)(S)O[C@H]3[C@@H](O)[C@H](n4ccc(=O)[nH]c4=O)O[C@@H]3COP(=O)(S)O[C@H]3[C@@H](O)[C@H](n4ccc(N)nc4=O)O[C@@H]3COP(=O)(S)O[C@H]3[C@@H](O)[C@H](n4ccc5c(=O)[nH]c(N)nc54)O[C@@H]3COP(=O)(S)O[C@H]3[C@@H](O)[C@H](n4ccc(N)nc4=O)O[C@@H]3COP(=O)(S)O[C@H]3[C@@H](O)[C@H](n4cnc5c(N)ncnc54)O[C@@H]3CO)[C@H]2O)c(=O)n1` (some centres not stated): in test [1], the fold change (FC) stood at 26.6. The outcome in test [2] was inactive. Also, the outcome in test [3] and in test [4] was Active. Further, the Activity was found to be 2240 pg/mL in test [5] and 1410 pg/mL in test [6].
